ERa SRC1 pot: ER-alpha (human) coactivator binding potentiation; P03372; TR-FRET ERalpha-LBD/SRC-Cy5 coactivator binding, 2 h; 100 = basal binding, no effect; coactivator binding (% of control), % at 25.6 µM; 86,000 compounds, 1.3% hits; AID 639; in the data active means activity above about 200%;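 further: binding measured in presence of low estradiol as agonist stimulus; 0% = peptide alone without receptor and 100% = receptor with peptide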
Target sequence (P03372 whole entry, looked up, the tested form may be a part): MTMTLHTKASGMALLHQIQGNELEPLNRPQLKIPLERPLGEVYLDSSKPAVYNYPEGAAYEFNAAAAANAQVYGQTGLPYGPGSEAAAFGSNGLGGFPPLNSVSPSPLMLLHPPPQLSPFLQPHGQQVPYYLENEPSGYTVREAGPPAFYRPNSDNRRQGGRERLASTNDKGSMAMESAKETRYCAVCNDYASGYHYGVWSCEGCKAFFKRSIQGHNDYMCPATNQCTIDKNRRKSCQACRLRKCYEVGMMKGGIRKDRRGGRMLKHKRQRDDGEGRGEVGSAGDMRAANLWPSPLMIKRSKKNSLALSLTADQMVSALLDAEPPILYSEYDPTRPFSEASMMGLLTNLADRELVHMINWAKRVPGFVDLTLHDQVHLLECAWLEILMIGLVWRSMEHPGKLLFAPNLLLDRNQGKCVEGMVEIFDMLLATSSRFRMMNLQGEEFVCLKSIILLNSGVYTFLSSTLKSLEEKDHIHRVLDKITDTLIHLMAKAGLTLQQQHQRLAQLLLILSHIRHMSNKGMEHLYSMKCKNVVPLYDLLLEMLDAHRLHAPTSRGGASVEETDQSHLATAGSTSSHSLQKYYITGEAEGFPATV
ERb coact inh: blocks coactivator binding to human estrogen receptor beta; Q92731; inhibition, % at 25.6 µM; 86,000 compounds, 1.3% hits; TR-FRET ER-beta LBD / SRC1-Cy5 peptide binding; receptor agonist-loaded with 1 µM estradiol; AID 633;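 active means compounds whose percent inhibition of the receptor-coactivator binding signal exceeds about 50% in the single-dose screen, limit read from the data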;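 further: 0% = receptor plus peptide wells without compound and 100% = peptide-only wells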
BAP1 block: human BAP1 deubiquitinase inhibition; recombinant BAP1, Ub-AMC hydrolysis fluorescence kinetic; hits give low values; calls only at 20 µM; 72,000 compounds, 0.48% hits; Q92560;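 active means activity remaining at or below 50% of control, provided the compound also passes the data quality filters; inactive means the rest, including low values that fail the filters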;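 further: 100% = DMSO wells rate and 0% = substrate alone blank rate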
SF-1 act: activates the human nuclear receptor SF-1 | Q13285 | CHO-K1 Gal4-SF-1 LBD luciferase reporter; % increase over DMSO SF-1-specific signal | activation, % at 10 µM | 65,000 compounds, 1.9% hits;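 active means activation above the mean activation of all tested compounds plus 3 SD, cut at about 50% in these data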
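Test system: CHO-K1 cells co-transfected with Gal4 DBD–human SF-1 LBD, 5xGal4 luciferase reporter. Quantity: 4,000 cells per well. Compound: 10 µM only. Incubation: compound added 1 h post-seeding, 20 h exposure at 37 °C, 5% CO2. Detection: SteadyLite luciferase luminescence. Replication: one test per compound.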
ERa SRC1 inh: ER-alpha (human) coactivator binding inhibition. P03372. 86,000 compounds, 1.7% hits. AID 629. inhibition, % at 25.6 µM. TR-FRET ER-alpha LBD / SRC-1 peptide, estradiol-bound; in the data active means inhibition above about 50%;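 further: 0% = receptor plus peptide control and 100% = peptide only without receptor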
RORa activator: activators of human nuclear receptor RORA. AID 560. 65,000 compounds, 1.5% hits. CHO-K1 Gal4-RORA LBD luciferase reporter, luminescence; percent increase over mock-subtracted basal signal. P35398. activation, % at 10 µM;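 active means activation above the mean of all tested compounds plus 3 SD, cut at about 49% in these data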;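 further: 0% = DMSO-treated RORA cells and 100% = added signal equal to DMSO minus mock-transfected cells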
Numbers without * were called inactive; i = inactive; nt = no result shown; ! = repeats disagree; [ ] = remark or other dose. Hits are enriched below; roughly 5.1% of the tested compounds scored in any of these assays.

SMILES	ERa SRC1 pot	ERb coact inh	BAP1 block	SF-1 act	ERa SRC1 inh	RORa activator
COc1ccc(Nc2nc3ccccc3n3cnnc23)cc1	105	17	nt	nt	-4	nt
Cc1cc2oc(=O)cc(COC(=O)c3n[nH]c4ccccc34)c2cc1C	338*	21	nt	nt	24	nt
CCc1ccc(C(=O)NCc2cccs2)s1	109	-5	nt	70*	36	10
Cc1cccc2cc(C#N)c(N3CCN(C)CC3)nc12	113	7	i	-1	2	-15
COc1ccc(N2C(=O)c3ccc(Oc4cccc([N+](=O)[O-])c4)cc3C2=O)cc1	nt	nt	i	nt	nt	nt
O=C(Nc1cccc2ccccc12)c1cc2ccccc2o1	nt	nt	i	nt	nt	nt
Cc1cc(OC(C)C(=O)N2CCN(Cc3ccc4c(c3)OCO4)CC2)ccc1Cl (configuration not stated)	nt	nt	i	nt	nt	nt
Cc1nn(C(=O)c2ccc(Br)cc2)c(C)c1Sc1ccccc1[N+](=O)[O-]	nt	nt	i	nt	nt	nt
O=C(c1ccco1)N1CCN(c2c(-c3ccccc3)c3cc(Cl)ccc3[nH]c2=O)CC1	223*[fluorescence artefact?]	16	nt	-15	25	-2
CCNc1ccc(Br)cc(C(=O)/C=C/c2ccccc2Cl)c1=O	94	74*[fluorescence artefact?]	nt	nt	80*	nt
Cc1cccc(C(=O)Nc2nnc(CCc3ccccc3)s2)c1	nt	nt	i	nt	nt	nt
C=CCn1c(-c2ccc(N)cc2)nc2ccccc21	101	-8	i	57*	-5	38
CCOC(=O)c1cnc2cc3c(cn2c1=O)CCCC3	123	-2	nt	86*	-4	27
Cc1cc(C)c(NC(=O)CCC(=O)O)c(C)c1	nt	nt	i	nt	nt	nt
CCc1nc2sc3ccccc3c(=O)c2c(=O)n1Cc1ccco1	57	68*	i	5	76*[fluorescence artefact?]	0
O=C(COC(=O)CCCN1C(=O)c2ccccc2C1=O)Nc1ncc(Cl)cc1Cl	48	58*[fluorescence artefact?]	i	-8	69*[fluorescence artefact?]	-11
COc1cc2c3nnc(-c4ccc(F)cc4)c-3cn(Cc3ccc(F)cc3)c2cc1OC	481*[fluorescence artefact?]	32	nt	nt	24	nt
CCCOc1ccc(C2Oc3ccccc3C3CC(c4ccccc4)=NN32)cc1 (configuration not stated)	nt	nt	i	nt	nt	nt
Cn1c(SCc2ccccc2)nnc1-c1cccs1	108	-8	i	57*	-4	50*
COc1cccc(N2CCN(c3ncccn3)CC2)c1	338*[fluorescence artefact?]	-2	i	48	-2	27
Cn1c(N)c(C(=O)COC(=O)c2ccc(Br)o2)c(=O)n(C)c1=O	84	19	nt	nt	11	nt
CCCS(=O)(=O)N1CCC(C(=O)NCCN2CCCC2)CC1	103	81*[fluorescence artefact?]	i	6	-4	-7
NC(=O)c1cc(-c2cccnc2)no1	nt	nt	i	nt	nt	nt
C/C(N)=C(/C#N)C(=O)CSc1nnc(Nc2ccccc2C)s1	42	65*	nt	nt	51*[fluorescence artefact?]	nt
COc1ccc(-c2nsc(SCC(=O)Nc3cc(C)on3)n2)cc1	241*[fluorescence artefact?]	11	i	-8	3	-18
SMILES	ERa SRC1 pot	ERb coact inh	BAP1 block	SF-1 act	ERa SRC1 inh	RORa activator
O=c1c2ccccc2sc2nc(C3CCCCC3)n(Cc3ccco3)c(=O)c12	222*	38	i	-4	46	10
Cn1c(-c2c(N)n(CCc3ccccc3)c3nc4ccccc4nc23)nc2ccccc21	59	11	nt	nt	6	nt
O=C1CC(c2ccc(Cl)cc2)CC2=C1C(c1cccc([N+](=O)[O-])c1)Nc1ccccc1N2 (configuration not stated)	nt	nt	i	nt	nt	nt
N#Cc1c(NC(=O)CSc2ncccn2)oc(-c2ccccc2)c1-c1ccccc1	60	45	nt	nt	60*	nt
CCN(CC)c1ccc(NC(=O)c2cccc(C)c2OC)c(C)c1	91	1	i	66*	-9	73*
COc1ccc(/C=C/C2=NC(=C\N(C)C)/C(=O)O2)cc1	120	27	nt	50*	-18	23
CC1=C(C(=O)OC2CCCCCCC2)C(c2cccc(Oc3ccccc3)c2)NC(=O)N1 (configuration not stated)	nt	nt	i	nt	nt	nt
O=C(NCc1ccco1)c1cc(-c2cccs2)on1	106	-5	i	28	1	67*
COc1ccc(OCC(=O)NC2CCCCCCCCCCC2)cc1	nt	nt	i	nt	nt	nt
O=c1c(C(c2ccccc2)c2c(O)sc3ccccc3c2=O)c(O)sc2ccccc12	119	29	nt	nt	81*[fluorescence artefact?]	nt
O=C(Nc1ccc2c(c1)OCO2)c1c(F)cccc1F	95	23	i	58*	16	25
COc1cccc2sc(=NC(=O)c3ccc(S(=O)(=O)N4CCCc5ccccc54)cc3)n(C)c12	nt	nt	i	nt	nt	nt
O=C(Cn1c(=O)n(Cc2ccco2)c(=O)c2c3c(sc21)CCCCC3)Nc1ccccc1	56	80*	nt	nt	73*	nt
O=c1[nH]c2ccc(Cl)cc2c(-c2ccccc2)c1N1CCOCC1	357*[fluorescence artefact?]	23	i	-6	18	14
Cc1ccc(Cn2nnc3c(=O)[nH]c(C4CCN(C(=O)c5cccs5)CC4)nc32)cc1	92	1	i	-5	4	-10
O=C(CCCCCN1C(=O)c2ccccc2C1=O)NCc1ccccc1	nt	nt	i	nt	nt	nt
CCOc1cccc(C2NC(=O)NC(C)=C2C(=O)OCC(Cl)(Cl)Cl)c1 (configuration not stated)	nt	nt	i	nt	nt	nt
CC(C)c1ccc(-c2c(C#N)c(N)nc(SCC(=O)N3CCCCCC3)c2C#N)cc1	260*[fluorescence artefact?]	50	nt	nt	43	nt
CCOc1ccc(-c2noc(-c3cccnc3)n2)cc1OC	60	5	i	14	12	57*
CCCc1nnc2n1N=C(c1ccc(OC)c(OC)c1)CS2	122	3	i	2	-7	13
COc1ccc(C(O)c2nccn2Cc2ccccc2)cc1OC (configuration not stated)	108	-15	nt	nt	-5	nt
O=C(Cn1nnc(-c2ccccc2NC(=O)c2ccco2)n1)Nc1ccccc1	286*[fluorescence artefact?]	43	i	-2	60*[fluorescence artefact?]	10
COC(=O)c1ccc(NC(=O)Cn2nnc3ccccc32)cc1	nt	nt	i	76*	nt	42
Cn1c(SCc2ccc(F)cc2)nnc1-c1cccs1	100	7	i	51*	8	38
CCCCOC(=O)Nc1ccc(N2CCCCC2)cc1	nt	nt	nt	64*	nt	95*
CCOC(=O)Cn1c(CN2CCN(c3cccc(Cl)c3)CC2)nc2c1c(=O)[nH]c(=O)n2C	123	71*[fluorescence artefact?]	i	5	-3	1
Cc1ccc(C(=O)Nc2cccc(C(=O)O)c2)cc1S(=O)(=O)Nc1ccc(Br)cc1	nt	nt	i	nt	nt	nt
CCCCN(C)Cc1c(O)ccc2c(=O)c(Oc3ccccc3Br)c(C(F)(F)F)oc12	nt	nt	i	nt	nt	nt

Assay outcomes deposited in PubChem BioAssay by several laboratories.
